Consider three compounds from ChEMBL document CHEMBL3272071, “Chemistry and biological activities of N,N-dimethylaminoethyl acrylate, a choline acetyltransferase inhibitor” (J Med Chem, 1976).

The source made the active and inactive calls. The rule behind the calls is not given here.

The nature of data set [1]: Stability of the compound assessed as autohydrolysis at 5 X 10^-3 M at pH 7.4. Type of data set: physicochemical. As to conditions: buffer, pH 7.4, 5000 µM. The procedure, abridged:
(§1)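 Autohydrolysis run at 25°C for 20 min in barbital buffer (1.5 mM sodium barbital, 0.3 mM KH2PO4, 150 mM NaCl), pH adjusted to give 7.3-7.6. Compound at 5.0 mM final, no enzyme. pH change tracked against an acrylic acid titration standard curve. Mean ± SEM, three experiments.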

Another data set deals with Cholinesterase (Homo sapiens, UniProt P06276). Nature of the data set: Stability of the compound assessed as butyrylcholine esterase (unknown origin)-mediated hydrolysis at 5 X 10^-3 M. Type of data set: ADME. As to conditions: 5000 µM. The procedure, abridged:
(§2)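 Enzymatic hydrolysis at 5 mM compound in barbital buffer at 25°C for 20 min, pH 7.3-7.6. AChE at 0.083 U/ml or BuChE at 0.017 U/ml. Ester cleavage followed as pH change calibrated against acrylic acid. Mean ± SEM of three experiments.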

A further data set concerns the target Acetylcholinesterase (Homo sapiens, UniProt P22303). Nature of the data set: Stability of the compound assessed as acetylcholinesterase (unknown origin)-mediated hydrolysis at 5 X 10^-3 M. Type of data set: ADME. As to conditions: 5000 µM. The procedure, abridged:
as §2

In data set [2] the target is T1, Choline O-acetyltransferase (Rattus norvegicus, UniProt P32738).
T1 sequence (P32738 whole entry): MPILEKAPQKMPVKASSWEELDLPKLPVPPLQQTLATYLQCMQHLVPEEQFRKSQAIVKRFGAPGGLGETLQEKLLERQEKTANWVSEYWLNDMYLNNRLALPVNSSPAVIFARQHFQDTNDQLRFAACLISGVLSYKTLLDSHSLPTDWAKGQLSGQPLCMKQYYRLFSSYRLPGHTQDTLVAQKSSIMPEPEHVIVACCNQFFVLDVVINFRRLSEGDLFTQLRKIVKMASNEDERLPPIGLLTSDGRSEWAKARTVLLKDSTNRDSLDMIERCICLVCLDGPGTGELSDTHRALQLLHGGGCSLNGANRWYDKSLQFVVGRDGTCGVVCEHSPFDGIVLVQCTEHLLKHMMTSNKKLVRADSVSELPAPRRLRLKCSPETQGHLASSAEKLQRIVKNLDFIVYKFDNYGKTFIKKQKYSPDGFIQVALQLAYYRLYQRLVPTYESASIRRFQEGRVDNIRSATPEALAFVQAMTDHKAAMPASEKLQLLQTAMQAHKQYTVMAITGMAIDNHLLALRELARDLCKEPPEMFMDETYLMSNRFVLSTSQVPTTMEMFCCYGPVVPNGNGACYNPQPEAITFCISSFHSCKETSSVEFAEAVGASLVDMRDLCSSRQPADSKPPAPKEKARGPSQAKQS
Nature of the data set: Inhibition of Holtzman rat brain choline acetyltransferase using [1-14C-acetyl]-CoA as substrate at 1 mM incubated 20 mins prior to substrate addition measured after 30 mins by liquid scintillation counting analysis. As to conditions: read-out: I50.

The nature of data set [3]: Stability in D2O by NMR spectroscopy. Type of data set: physicochemical. The procedure, abridged: (§3)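 NMR spectra taken in D2O every 3 min for 1 hr. pH stayed at 9.0 (±0.5) throughout.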
Data set [4] deals with T2, Choline O-acetyltransferase (Rattus norvegicus) (UniProt P32738).
T2 sequence (whole entry): T1 sequence (P32738 whole entry)
Nature of the data set: Uncompetitive inhibition of Holtzman rat brain choline acetyltransferase using acetyl-CoA as substrate at 0.2 mM incubated 20 mins prior to substrate addition measured after 30 mins by LB plot using liquid scintillation counting analysis.

Data set [5] is described as follows: Stability in Me2SO-d6 by NMR spectroscopy. Type of data set: physicochemical.
The target of data set [6] is T1, Choline O-acetyltransferase. The experiment in a line: Inhibition of Holtzman rat brain choline acetyltransferase using [1-14C-acetyl]-CoA as substrate incubated 20 mins prior to substrate addition measured after 30 mins by liquid scintillation counting analysis. The following applies: read-out: I50. The gist of the method:
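ChAc extracted from Holtzman rat brain acetone powder in ice-cold pH 7.0 phosphate medium (NaCl, EDTA, cysteine, BSA), 9000 g supernatant. Extract preincubated with inhibitor 20 min at 37°C in pH 7.0 phosphate buffer with 150 mM NaCl, 0.05 mM neostigmine, 50 mM choline. Then [1-14C-acetyl]-CoA at 0.065 mM final, 30 min at 37°C. Acetylated product by sequential anion/cation exchange and scintillation counting.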

Data set [7] has as its target T2, Choline O-acetyltransferase (Rattus norvegicus). The experiment in a line: Inhibition of Holtzman rat brain choline acetyltransferase using [1-14C-acetyl]-CoA as substrate at 1 mM incubated in un-buffered water for 24 hrs by liquid scintillation counting analysis. The gist of the method:
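Hydration product made by keeping compound in unbuffered water for 24 hr, then run at 1.0 mM in the standard rat brain ChAc radioassay: 20 min preincubation at 37°C, 0.065 mM [1-14C-acetyl]-CoA, 30 min, ion-exchange then scintillation counting.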

The nature of data set [8]: Stability in aqueous medium by NMR spectroscopy. Type of data set: physicochemical. As to conditions: buffer. The procedure, abridged: as §3
Data set [9] concerns Lithobates pipiens. The experiment in a line: Inhibition of choline acetyltransferase in frog sciatic nerve-gastrocnemius muscle assessed as blockade of electrically stimulated muscle contraction after 3 hrs. Type of data set: tissue-based. The procedure, abridged: (§4)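 Rana pipiens sciatic nerve-gastrocnemius (20-25 g frogs) in frog Ringer, 25°C, 95% O2/5% CO2. Nerve stimulated at 7 V, 0.5 ms, 250 Hz for 0.1 s every 10 s. Isometric contractions recorded, with washout after 10^-3 M exposure. ED50 with 95% confidence limits by Litchfield-Wilcoxon, N=16.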

The nature of data set [10]: Dissociation constant, pKa of the compound. Type of data set: physicochemical.
The next data set is filed under the species Cavia porcellus. The experiment in a line: Inhibition of choline acetyltransferase in guinea pig ileum assessed as blockade of electrically stimulated muscle contraction after 3 hrs. Type of data set: tissue-based. The procedure, abridged:
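Guinea pig ileum on coaxial electrode in Tyrode solution, 37°C, 95% O2/5% CO2. Transmural stimulation: monophasic square pulses, 40 V supramaximal, 10 Hz, 0.5 ms, 1 s every 10 s. Contraction blockade gave ED50 with 95% confidence limits by Litchfield-Wilcoxon, N=20.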

The nature of data set [11]: Stability in chloroform-d by NMR spectroscopy. Type of data set: physicochemical.
Data set [12] is described as follows: Stability in D2O assessed every 4 mins for 1 hr by NMR spectroscopy. Type of data set: physicochemical.
Data set [13] deals with T2, Choline O-acetyltransferase (Rattus norvegicus). The experiment in a line: Reversible inhibition of Holtzman rat brain choline acetyltransferase using [1-14C-acetyl]-CoA as substrate at 5 X 10^-4 M incubated 20 mins prior to substrate addition measured after 30 mins by liquid scintillation counting analysis. The procedure, abridged: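 Reversibility test at 5 × 10^-4 M inhibitor with enzyme varied from 10 to 30 mg acetone powder per ml. Rat brain extract preincubated 20 min at 37°C, then [14C]acetyl-CoA radioassay for 30 min with scintillation counting. Mean of three experiments ± SEM.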

Data set [14] in a line: Half life of the compound auto-hydrolysis at 5 X 10^-3 M at pH 7.4. Type of data set: physicochemical. The following applies: buffer. The procedure, abridged: as §1
Data set [15] relates to Lithobates pipiens. The experiment in a line: Inhibition of choline acetyltransferase in frog sciatic nerve-gastrocnemius muscle assessed as blockade of electrically stimulated muscle contraction at 10^-3 M incubated for 3 hrs followed by compound washout. Type of data set: tissue-based. The gist of the method: as §4
The target of data set [16] is T2, Choline O-acetyltransferase (Rattus norvegicus). The experiment in a line: Inhibition of Holtzman rat brain choline acetyltransferase using [1-14C-acetyl]-CoA as substrate at 1 mM treated with buffered solution at pH 7.4 for 3 to 60 mins prior to enzyme addition followed by 20 mins incubation prior to substrate addition […] by liquid scintillation counting analysis.

For data set [17] the target is unchanged. The experiment in a line: Uncompetitive inhibition of Holtzman rat brain choline acetyltransferase using choline as substrate at 1 mM incubated 20 mins prior to substrate addition measured after 30 mins by LB plot using liquid scintillation counting analysis.

Cholinesterase, sequence (P06276 whole entry): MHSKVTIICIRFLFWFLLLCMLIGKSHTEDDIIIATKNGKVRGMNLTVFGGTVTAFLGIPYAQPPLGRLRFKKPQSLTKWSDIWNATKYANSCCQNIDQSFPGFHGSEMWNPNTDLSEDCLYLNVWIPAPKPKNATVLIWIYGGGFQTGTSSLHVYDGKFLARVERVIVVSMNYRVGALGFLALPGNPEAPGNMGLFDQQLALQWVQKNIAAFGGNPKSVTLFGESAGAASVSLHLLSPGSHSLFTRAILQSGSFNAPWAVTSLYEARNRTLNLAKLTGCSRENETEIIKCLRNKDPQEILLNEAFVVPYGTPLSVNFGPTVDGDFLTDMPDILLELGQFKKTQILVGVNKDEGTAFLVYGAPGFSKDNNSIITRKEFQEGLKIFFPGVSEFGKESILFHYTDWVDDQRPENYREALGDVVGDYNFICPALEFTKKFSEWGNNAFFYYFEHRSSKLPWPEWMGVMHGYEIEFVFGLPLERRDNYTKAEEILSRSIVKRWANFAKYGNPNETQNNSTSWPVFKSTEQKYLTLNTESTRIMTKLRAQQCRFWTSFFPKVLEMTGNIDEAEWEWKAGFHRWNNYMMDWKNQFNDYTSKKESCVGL
Acetylcholinesterase, sequence (P22303 whole entry): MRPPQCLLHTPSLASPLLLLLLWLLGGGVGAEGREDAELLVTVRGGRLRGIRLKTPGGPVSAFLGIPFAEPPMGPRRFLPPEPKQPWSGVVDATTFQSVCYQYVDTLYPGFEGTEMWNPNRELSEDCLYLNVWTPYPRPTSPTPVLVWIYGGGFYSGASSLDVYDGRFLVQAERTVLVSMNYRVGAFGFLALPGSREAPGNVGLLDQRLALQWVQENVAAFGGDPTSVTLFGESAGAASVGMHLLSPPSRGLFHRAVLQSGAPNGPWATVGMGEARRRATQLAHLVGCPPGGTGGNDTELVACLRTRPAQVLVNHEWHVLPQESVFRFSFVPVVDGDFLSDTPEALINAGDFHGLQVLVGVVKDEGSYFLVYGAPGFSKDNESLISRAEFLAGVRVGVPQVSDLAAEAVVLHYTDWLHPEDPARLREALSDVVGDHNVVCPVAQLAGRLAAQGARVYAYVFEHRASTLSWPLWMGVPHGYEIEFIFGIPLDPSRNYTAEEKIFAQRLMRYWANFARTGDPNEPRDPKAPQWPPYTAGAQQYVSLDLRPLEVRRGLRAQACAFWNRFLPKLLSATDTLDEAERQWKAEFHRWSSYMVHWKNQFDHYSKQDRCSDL

`CC(=O)OCC[N+](C)(C)C` [ACETYLCHOLINE]: the Drug degradation in data set [1] was found to be 1.75 ×10⁻⁸ mol/min; at Cholinesterase, 6.57 ×10⁻⁸ mol/min; on Acetylcholinesterase it was 1.46 ×10⁻⁸ mol/min.

With `C=CC(=O)O` [ACRYLIC ACID], the IC50 in [2] is below 200 µM.

For the compound `C=CC(=O)OCCN(C)C`, the Stability result in [3] is reported as “Stable”; in data set [5], “Stable”; in data set [8], “Unstable”; in data set [11], “Stable”; in [12] it was “Stable”. Also, the Drug degradation came out at 1.75 ×10⁻⁸ mol/min in data set [1], 0.06 ×10⁻⁸ mol/min on Cholinesterase and 0.07 ×10⁻⁸ mol/min at Acetylcholinesterase. Also, the inhibition result (in data set [4]; in data set [13]; with Lithobates pipiens [15]; in [16]; in data set [17]) was “Active” throughout. Moreover, the IC50 in [6] is 502 µM. The inhibition result in [7] is “inactive”. Further, the ED50 in the data set with Lithobates pipiens [9] was 5.05 ×10⁻⁴ M; in the data set listed under Cavia porcellus, 1.21 ×10⁻⁴ M. In addition, the pKa (in general, the negative logarithm of the acid dissociation constant) in data set [10] is 8.6. The half-life – broadly, the time in which the quantity being followed falls by half – at 5000 µM in [14] is 24 h.
